ChEMBL document CHEMBL1629423, “Second generation analogs of rigid 6,7-spiro scaffolds targeting the bacterial ribosome” (Bioorg Med Chem Lett, 2010)

Assays:
Ribosome = test: Binding affinity to ribosome in reticulocyte lysate assessed as inhibition of transcription-translational activity by luciferase assay; assay type: subcellular
Procedure, shortened: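 Eukaryotic counter-screen by coupled transcription/translation (TNT quick) in reticulocyte lysate. IC50 is the mean of three replicate experiments per compound (±15%), in μM.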

Bacterial 70S ribosome = test: Binding affinity to Escherichia coli ribosome assessed as inhibition of transcription-translational activity by luciferase assay; assay type: subcellular
Procedure, shortened: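 Coupled in vitro transcription–translation run in E. coli extract. IC50 values are given in μM and averaged over three replicate experiments per compound (±15%).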

Nucleic Acid = test: Binding affinity to RNA by RNA fluorescence assay; assay type: nucleic-acid assay
Procedure, shortened: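 Decoding-site model RNA oligonucleotide carrying 2-aminopurine at the flexible adenine A1492. Binding is read as the rise in 2AP fluorescence emission. EC50 is the mean of three replicate experiments per compound (±10%), in μM.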

Structure (SMILES)	IC50 (Ribosome)	IC50 (Bacterial 70S ribosome)	EC50 (Nucleic Acid)
NCCCC[C@H](N)C(=O)N[C@@H]1C[C@H](N)[C@@]2(CC[C@H](O)[C@H](O)CO2)[C@H](O)[C@H]1O	> 1000 µM	98 µM	12 µM
N[C@@H]1C[C@H](N)[C@@]2(C[C@H](O)[C@H](O)CO2)[C@H](O)[C@H]1O	> 1000 µM	11.3 µM	6.5 µM
C=CCC(C)(C)CN[C@@H]1C[C@H](N)[C@@]2(CCC=CCO2)[C@H](O)[C@H]1O	> 1000 µM	429 µM	63 µM
NC[C@@H]1O[C@H](O[C@H]2[C@@H](O)[C@H](O[C@@H]3[C@@H](O)[C@H](N)C[C@H](N)[C@H]3O[C@H]3O[C@H](CN)[C@@H](O)[C@H](O)[C@H]3N)O[C@@H]2CO)[C@H](N)[C@@H](O)[C@@H]1O [FRAMYCETIN]	252 µM	0.032 µM	0.007 µM
N[C@@H]1C[C@H](N)[C@@]2(CCC=CCO2)[C@H](O)[C@H]1O	> 1000 µM	> 1000 µM	8.4 µM
N[C@@H]1C[C@H](N)[C@@]2(CC[C@@H](O)[C@@H](O)CO2)[C@H](O)[C@H]1O	160 µM	168 µM	141 µM
N[C@@H]1C[C@H](N)[C@@]2(CC[C@H](O)[C@H](O)CO2)[C@H](O)[C@H]1O	130 µM	118 µM	74 µM
NC[C@H]1O[C@H](O[C@H]2[C@H](O)[C@@H](O)[C@H](N)C[C@@H]2N)[C@H](N)[C@@H](O)[C@@H]1O [NEAMINE]	120 µM	5 µM	9.5 µM
NCC[C@H](O)C(=O)N[C@@H]1C[C@H](N)[C@@]2(CC[C@H](O)[C@H](O)CO2)[C@H](O)[C@H]1O	> 1000 µM	186 µM	6.9 µM
